Test results from ChEMBL document CHEMBL3259664, “Optimization of an imidazopyridazine series of inhibitors of Plasmodium falciparum calcium-dependent protein kinase 1 (PfCDPK1)” (J Med Chem, 2014).

Assays:
[1] = Metabolic stability in mouse liver microsomes assessed as compound remaining measured at 30 mins; format: ADME; conditions: read-out: Stability
[2] = Lipophilicity, log D of the compound; format: physicochemical; conditions: octanol/water
[3] = Metabolic stability in human liver microsomes assessed as compound remaining measured at […]; format: ADME; conditions: read-out: Stability
[4] = Total plasma concentration in NMRI mouse infected with Plasmodium berghei ANKA at 50 mg/kg, po qd administered on day 1 to 3 post infection measured at 1 hr post last dose; format: ADME, organism-based; parameters: dose 50 mg/kg, route oral
How it was run: (§1)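 4-day Peters test in groups of 3 mice infected iv on day 0. Oral dosing was 50 mg/kg once daily at 4, 24, 48 and 72 h post-infection. The monohydrochloride salt was dissolved in 30:70 EtOH/Tween-80 and diluted 10-fold with water. Blood was sampled for total plasma compound levels.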

[5] = Total plasma concentration in NMRI mouse infected with Plasmodium berghei ANKA at 50 mg/kg, po qd administered on day 1 to 3 post infection measured at 4 hrs post last dose; format: ADME, organism-based; parameters: dose 50 mg/kg, route oral; how it was run: as §1
[6] = test system: Rattus norvegicus; test: Half life in rat at […], iv; format: ADME, organism-based; parameters: dose 4.5 mg/kg, route intravenous; conditions: in vivo
[7] = Oral bioavailability in rat at 21 mg/kg; format: ADME, organism-based; conditions: in vivo
[8] = test system: Rattus norvegicus; test: Volume of distribution in rat at […], iv and 21 mg/kg, po; format: ADME, organism-based; conditions: in vivo

remaining at 0.5 h [1]	logD [2]	remaining [3]	SMILES	other results
58%	3.7	78%	CN1CCC(Nc2ccc3ncc(-c4ccc(Nc5ncc(F)cc5F)cc4)n3n2)CC1	–
–	2.5	–	Cc1ccc2ncc(-c3cnc(Nc4ncccc4F)nc3)n2n1	–
–	1.5	–	CN1CCC(Oc2ccc3ncc(-c4cnc(Nc5ncccc5F)nc4)n3n2)CC1	–
82%	3.3	60%	Fc1cccnc1Nc1ccc(-c2cnc3ccc(N[C@H]4CC[C@H](N5CCCC5)CC4)nn23)cc1	–
85%	3.7	81%	CN1CCC(Nc2ccc3ncc(-c4ccc(Nc5ccc(C(F)(F)F)cn5)cc4)n3n2)CC1	–
57%	3.1	77%	N[C@H]1CC[C@H](Nc2ccc3ncc(-c4ccc(Nc5ncc(Cl)cc5F)cc4)n3n2)CC1	–
–	0.4	–	Fc1cccnc1Nc1ncc(-c2cnc3ccc(NC4CCNC4)nn23)cn1 (racemic)	–
57%	3.1	77%	CN1CCC(Nc2ccc3ncc(-c4ccc(Nc5ncccc5F)nc4)n3n2)CC1	–
85%	1.4	98%	CN1CCC(Nc2ccc3ncc(-c4cnc(Nc5ncccc5F)nc4)n3n2)CC1	–
100%	1.1	92%	Cc1ccc(Nc2ncc(-c3cnc4ccc(N[C@H]5CC[C@H](N)CC5)nn34)cn2)nc1	–
–	1.3	–	CN1CCC(Cc2ccc3ncc(-c4cnc(Nc5ncccc5F)nc4)n3n2)CC1	–
85%	0.2	93%	N[C@H]1CC[C@H](Nc2ccc3ncc(-c4cnc(Nc5ncccc5F)nc4)n3n2)CC1	–
92%	1.6	89%	N[C@H]1CC[C@H](Nc2ccc3ncc(-c4cnc(Nc5ccccc5)nc4)n3n2)CC1	–
73%	3.4	80%	CN1CCC(Nc2ccc3ncc(-c4ccc(Nc5cccc(C(F)(F)F)n5)cc4)n3n2)CC1	–
–	1.6	–	CN1CCN(CCNc2ccc3ncc(-c4cnc(Nc5ncccc5F)nc4)n3n2)CC1	–
47%	3.2	80%	CN1CCC(Nc2ccc3ncc(-c4ccc(Nc5ncccc5F)cc4)n3n2)CC1	concentration at 1 h [4]: 1660 ng/mL; concentration at 4 h [5]: 1460 ng/mL
–	1.5	–	CN1CCC(Nc2ccc3ncc(-c4cnc(Nc5ncccc5F)nc4)n3n2)C1 (racemic)	–

remaining at 0.5 h [1]	logD [2]	remaining [3]	SMILES	other results
–	0.7	–	Fc1cccnc1Nc1ncc(-c2cnc3ccc(N4CCNCC4)nn23)cn1	–
87%	2	68%	N[C@H]1CC[C@H](Nc2ccc3ncc(-c4ccc(Nc5ncc(F)cc5F)cc4)n3n2)CC1	–
–	2.9	–	Fc1cccnc1Nc1ncc(-c2cnc3ccc(NCCN4CCOCC4)nn23)cn1	–
61%	3.7	86%	CN1CCC(Nc2ccc3ncc(-c4ccc(Nc5ncc(Cl)cc5F)cc4)n3n2)CC1	–
93%	1.6	69%	N[C@H]1CC[C@H](Nc2ccc3ncc(-c4cnc(Nc5ncc(C(F)(F)F)cc5F)nc4)n3n2)CC1	–
88%	2.8	71%	Fc1cccnc1Nc1ccc(-c2cnc3ccc(N[C@H]4CC[C@H](N5CCCC5)CC4)nn23)cn1	–
–	1.5	–	CN1CCC(Oc2ccc3ncc(-c4cnc(Nc5ncccc5F)nc4)n3n2)C1 (racemic)	–
–	1.9	–	Fc1cccnc1Nc1ncc(-c2cnc3ccc(N[C@H]4CC[C@H](N5CCCC5)CC4)nn23)cn1	–
95%	0.4	95%	N[C@H]1CC[C@H](Nc2ccc3ncc(-c4cnc(NCc5ccccn5)nc4)n3n2)CC1	–
–	3.2	–	Fc1cccnc1Nc1ncc(-c2cnc3ccc(N[C@H]4CC[C@H](N5CCOCC5)CC4)nn23)cn1	–
52%	3.5	77%	Cc1ccc(F)c(Nc2ccc(-c3cnc4ccc(NC5CCN(C)CC5)nn34)cc2)n1	–
–	2.2	–	CN1CCN(c2ccc3ncc(-c4cnc(Nc5ncccc5F)nc4)n3n2)CC1	–
90%	2.2	83%	Cc1ccc(F)c(Nc2ccc(-c3cnc4ccc(N[C@H]5CC[C@H](N)CC5)nn34)cc2)n1	–
93%	1.1	99%	N[C@H]1CC[C@H](Nc2ccc3ncc(-c4cnc(Nc5ccccn5)nc4)n3n2)CC1	–
–	–	–	CN1CCC(Nc2ccc3ncc(-c4ccc(Nc5ncccc5F)cc4)n3n2)CC1.Cl	t1/2 [6]: 4 h; bioavailability [7]: 70%; Vd [8]: 8 L/kg
–	1.5	–	Fc1cccnc1Nc1ncc(-c2cnc3ccc(NCCN4CCCC4)nn23)cn1	–
